Screening data: PubChem BioAssay, several laboratories
An excerpt weighted towards active compounds, which were near 0.54% of everything screened.
ASAP1 GAP inh – ASAP1 ArfGAP inhibition. Q9ULH1. ASAP1-stimulated ARF1 GTP hydrolysis, GDP FP detection. inhibition, % at 16.5 µM. 360,000 tested, 0.19% active; in the data active = inhibition above about 25%
PKD1 kinase inh – PKD1 (human) kinase inhibition; Q15139; PKD1 kinase fluorescence polarization assay; inhibition, % (test concentration not listed); 200,000 tested, 0.056% active; AID 797; in the data active = inhibition above about 50%
ARFGAP1 inh – inhibits rat ARF GTPase activating protein 1; Q62848; Arfgap1-stimulated ARF1 GTP hydrolysis, GDP FP detection; inhibition, % at 16.5 µM; 360,000 tested, 0.26% active;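 active = inhibition above a per-plate limit, mean inhibition of low control wells plus 3 SD, cut at about 25% in these data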
Target sequence (Q62848 1-136 limits assumed): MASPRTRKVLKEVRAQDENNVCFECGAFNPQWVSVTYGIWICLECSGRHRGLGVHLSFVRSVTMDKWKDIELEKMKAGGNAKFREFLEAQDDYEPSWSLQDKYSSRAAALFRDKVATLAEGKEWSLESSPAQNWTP
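material = rat Arfgap1 catalytic domain, aa 1-136 | also added = human ARF1(Δ1-17)-GTP substrate | compound dosing = one concentration, 16.5 µM, DMSO 1.26% | times = GTP hydrolysis reaction 2 h at 25 °C | measured by = FP, GDP Alexa 633 tracer displaced from anti-GDP antibody, 620/688 nm | evaluation = percent inhibition of Arfgap1-stimulated GTP hydrolysis | replication = single well per compound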
PP5 inh – blocks human protein phosphatase 5 activity; P53041; purified PP5c, OMFP substrate fluorescence; inhibition, % at 6.7 µM; 320,000 tested, 0.18% active;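 active = inhibition above the campaign's mean inhibition across all tested compounds plus 3 SD, cut at about 9.5% in these data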
PP5 conf – PP5 (human) inhibition, confirmation | Purified PP5, fluorogenic phosphatase substrate, fluorescence | shares compounds with PP5 inh | 460 tested, 22% active | inhibition, % at 6.7 µM; in the data active = inhibition above about 9.5%
PP1 counter 3x – counter-screen for PP5 inhibitors: human PP1 phosphatase inhibition | shares compounds with PP5 inh | PP1 enzyme, fluorescent phosphatase substrate | inhibition, % at 6.7 µM | 460 tested, 4% active; in the data active = inhibition above about 16%
Target sequence (P62136 whole entry, looked up): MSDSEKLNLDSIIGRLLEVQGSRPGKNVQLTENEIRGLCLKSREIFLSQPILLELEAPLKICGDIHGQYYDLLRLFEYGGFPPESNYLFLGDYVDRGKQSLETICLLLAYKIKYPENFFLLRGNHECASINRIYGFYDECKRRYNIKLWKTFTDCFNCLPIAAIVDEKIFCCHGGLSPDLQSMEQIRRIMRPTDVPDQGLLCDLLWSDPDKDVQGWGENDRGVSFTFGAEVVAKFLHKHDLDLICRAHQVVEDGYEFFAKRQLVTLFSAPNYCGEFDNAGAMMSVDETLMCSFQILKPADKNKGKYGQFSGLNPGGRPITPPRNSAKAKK
ASAP1 inh confirm – ASAP1 inhibition confirmed; shares compounds with ASAP1 GAP inh; ASAP1-stimulated Arf1 GTPase, GDP fluorescence polarization; inhibition, % at 16.5 µM; 620 tested, 37% active; AID 624431;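 active = mean inhibition over triplicates exceeds the hit threshold derived for the earlier primary screening run, cut at about 25% in these data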
ARFGAP1 inh conf – rat ARFGAP1 inhibition, confirmed; shares compounds with ARFGAP1 inh; ARFGAP1-stimulated ARF1 GTP hydrolysis, GDP tracer FP; inhibition, % at 16.5 µM; 890 tested, 30% active; AID 651608;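 active = average inhibition over triplicates above the hit cutoff set in the earlier primary screen, cut at about 25% in these data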
Each line names hits and unclear results; the compound was inactive in the other large screens (follow-up assays come after a bar, where shown).

O=C(O)c1ccc(NC2=C/C(=N/S(=O)(=O)c3cccs3)c3ccccc3C2=O)cc1	none (no result: PKD1 kinase inh, PP5 inh)
COc1ccc(C(=O)Nc2ccc(OCC(F)(F)C(F)F)c(C(F)(F)F)c2)cc1OC	ASAP1 GAP inh 26, PP5 inh 12 | PP5 conf 11 | PP1 counter 3x inactive | ASAP1 inh confirm 26
COC(=O)C1=C(C)N(C)C(=NCc2ccc(OC)cc2)NC1c1ccc(Cl)cc1 (stereo unspecified)	none (no result: PKD1 kinase inh, PP5 inh)
COc1cc2c(C#N)c(N3CCN(C)CC3)nc(N)c2c(N)n1	none
COCCN(CCOC)C(=O)[C@H](CCc1ccccc1)NC(=O)[C@H]1O[C@@H](n2cnc3c(N)ncnc32)[C@H](O)[C@@H]1O	none (no result: PKD1 kinase inh, PP5 inh)
O=S(=O)(c1ccc(C(F)(F)F)cc1)N1CCCc2nc(-c3ccc(F)cc3)ccc21	none (no result: PKD1 kinase inh, PP5 inh)
COc1ccc(NC(=S)Nc2ccc3nsnc3c2)cc1	ASAP1 GAP inh 33, PP5 inh 12 | PP5 conf 47 | PP1 counter 3x inactive | ASAP1 inh confirm inactive
COc1cccc(-c2ncn(CCc3ccccc3OC)c2CC(C)C)c1	none (no result: PKD1 kinase inh, PP5 inh)
CC(=O)C1=C(C)OC2(O)c3ccccc3C(=O)C12O (stereo unspecified)	ASAP1 GAP inh 43, PP5 inh 14 (no result: PKD1 kinase inh) | PP5 conf 35 | PP1 counter 3x inactive | ASAP1 inh confirm inactive
O=C(Nc1ccc(OC(F)(F)F)cc1)N1CCN(c2ccnc3cc(Cl)ccc23)CC1	ASAP1 GAP inh 25, PP5 inh 10 (no result: PKD1 kinase inh) | PP5 conf inactive | PP1 counter 3x inactive | ASAP1 inh confirm inactive
CC1=C(C#N)C2(O)C(=O)c3ccccc3C2(O)N1 (stereo unspecified)	none
COc1ccccc1NC(=O)N(C)C[C@H]1OCc2cn(nn2)CCCC(=O)N([C@H](C)CO)C[C@@H]1C	none (no result: PKD1 kinase inh, PP5 inh)
CCCOc1cc2c(C#N)c(N3CCCC3)nc(N)c2c(N)n1	ASAP1 GAP inh 36, PP5 inh 11 (no result: PKD1 kinase inh) | PP5 conf 38 | PP1 counter 3x inactive | ASAP1 inh confirm inactive
O=c1[nH]c(Nc2ccccc2)cc2cc(Br)ccc12	ASAP1 GAP inh 36, PP5 inh 14 (no result: PKD1 kinase inh) | PP5 conf 34 | PP1 counter 3x inactive | ASAP1 inh confirm inactive
CCOC(=O)C1=C(C)OC2(O)c3ccccc3C(=O)C12O (stereo unspecified)	ASAP1 GAP inh 47, PP5 inh 12 (no result: PKD1 kinase inh) | PP5 conf 41 | PP1 counter 3x inactive | ASAP1 inh confirm inactive
N#Cc1c(N2CCCC2)nc(N)c2c(N)nc(N3CCCC3)cc12	ASAP1 GAP inh 27, PP5 inh 16 | PP5 conf 25 | PP1 counter 3x 18 | ASAP1 inh confirm inactive
O=C(O)C1C2C=CC(C2)C1C(=O)Nc1cccc(F)c1 (stereo unspecified)	none
C[C@@H]1CNC(=O)c2c(C(=O)N(C)Cc3ccccc3)ncn21	none (no result: PKD1 kinase inh, PP5 inh)
Nc1nc(Nc2cccc(F)c2)nc(NCc2ccco2)c1[N+](=O)[O-]	PP5 inh 11 (no result: PKD1 kinase inh) | PP5 conf inactive | PP1 counter 3x inactive
Cc1ccc(NC2=C(N3CCOCC3)C(=O)c3ccccc3C2=O)cc1	ASAP1 GAP inh 36, PP5 inh 10 | PP5 conf 30 | PP1 counter 3x inactive | ASAP1 inh confirm inactive
COC(=O)C1=C(C)N(C)C(=NCc2ccc3c(c2)OCO3)NC1c1cccc(F)c1 (stereo unspecified)	none (no result: PKD1 kinase inh, PP5 inh)
COC(=O)C1=C(C)N(Cc2ccccc2C(F)(F)F)C(=NCc2ccc(C(F)(F)F)cc2)NC1c1cccc(Cl)c1 (stereo unspecified)	none (no result: PKD1 kinase inh, PP5 inh)
O=C(N[C@H]1CC[C@H](CCNS(=O)(=O)c2ccc(Cl)cc2)O[C@@H]1CO)c1cccc(F)c1	none (no result: PKD1 kinase inh, PP5 inh)
COc1ccc(C(=O)c2nccc3cc(OC)c(OC)cc23)cc1OC	PP5 inh 13 (no result: ASAP1 GAP inh, PKD1 kinase inh, ARFGAP1 inh) | PP5 conf 48 | PP1 counter 3x inactive
O=C1C(O)=C(O)C(=O)c2ccccc21	ASAP1 GAP inh 30, PP5 inh 13 (no result: PKD1 kinase inh) | PP5 conf 14 | PP1 counter 3x 28 | ASAP1 inh confirm inactive
CCCCN(CC)c1nc(N)c2c(N)nc(OCC)cc2c1C#N	PP5 inh 12 | PP5 conf 25 | PP1 counter 3x inactive
